The target of data set [1] is Phosphatidylinositol 4,5-bisphosphate 3-kinase catalytic subunit beta isoform (Homo sapiens, UniProt P42338). The data set can be described thus: Inhibition of PI3Kbeta (unknown origin).
Data set [2] concerns the target Serine-protein kinase ATM (Homo sapiens, UniProt Q13315). The data set can be described thus: Inhibition of N-terminally FLAG-tagged recombinant full-length ATM (unknown origin) expressed in […] cells using biotin-PEG2-SVEPPLSQETFSD as substrate preincubated for 15 mins followed by substrate addition and measured after 90 mins by TR-FRET assay. The method in brief:
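Full-length N-terminal FLAG ATM from HEK293-6E, anti-FLAG purified, typically 15 nM. Compound was pre-bound 15 min at 22 °C in HEPES pH 7.0 buffer with MgCl2, KCl, DTT, BSA and Igepal. The reaction ran with 10 μM ATP and 1 μM peptide (final) for 90 min at 22 °C and was stopped with EDTA, streptavidin-XL665 and Eu anti-phospho-p53(Ser15). […] 11 concentrations, 20 μM–0.07 nM, in duplicate.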
On the technique in general: Time-resolved FRET reads energy transfer from a long-lived donor to a nearby acceptor.

The nature of data set [3]: Apparent half life in Beagle dog at 0.3 to 0.5 mg/kg, iv administered as bolus dose by LC-MS/MS analysis. The class given is ADME, organism-based, Canis lupus familiaris. The conditions noted are these: in vivo, read-out: t1/2(app) (converted).
Data set [4] concerns SU-DHL-8. The data set can be described thus: Antiproliferative activity against human SUDHL8 cells assessed as reduction in cell viability measured after 4 days by celltiter-glo luminescent assay. The following applies: SU-DHL-8, 96 h. It is filed as functional, cell-based.
Data set [5] has as its target T1, Serine/threonine-protein kinase ATR (Homo sapiens, UniProt Q13535). Kind of data set: In vivo inhibition of ATR in human SUDHL8 cells harboring ATM K1964E mutant xenografted CB-17 mouse assessed as reduction in ATR phosphorylation at 50 mg/kg, po bid dosed every 3 days followed by 4 days interval. It is filed as functional, organism-based. For orientation: Xenograft models place foreign cells or tissue in a host animal.

The subject of data set [6] is SU-DHL-8. Kind of data set: Antitumor activity against human SUDHL8 cells harboring ATM K1964E mutant xenografted in CB-17 mouse assessed as tumor growth at 50 mg/kg, po bid dosed every 3 days followed by 4 days interval relative to control. The class given is functional. The method in brief:
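SU-DHL-8 (ATM K1964E) GCB-DLBCL cell line-derived xenograft in female C.B-17 SCID mice, n = 9/group. Oral dosing at 50 mg/kg b.i.d. on an intermittent schedule of 3 days on/4 days off. Treatment-to-control (T/C) ratio versus vehicle.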

A short description of data set [7]: Oral bioavailability in Wistar rat at 0.6 to 1 mg/kg by LC-MS/MS analysis. The conditions noted are these: in vivo. The class given is ADME, organism-based.
Data set [8] concerns the target T1, Serine/threonine-protein kinase ATR. Kind of data set: In vivo inhibition of ATR in human SUDHL8 cells harboring ATM K1964E mutant xenografted CB-17 mouse assessed as change in pH2AX level at 50 mg/kg, po bid dosed every 3 days followed by 4 days interval. It is filed as functional, organism-based.
Data set [9] can be described thus: Protein binding in human plasma assessed as unbound fraction at 3 uM measured after 7 hrs by LC-MS/MS analysis. The class given is ADME, cell-free.
The nature of data set [10]: Maximum oral bioavailability in mouse liver microsomes based well stirred liver model at 1 uM measured after 2 to 60 mins in presence of NADP by LC-MS/MS analysis. It is filed as ADME, Microsome. The conditions noted are these: read-out: Fmax. (Microsomes from liver hold many membrane-bound enzymes, among them those of drug oxidation.)
Data set [11] can be described thus: Maximum oral bioavailability in dog liver microsomes based well stirred liver model at 1 uM measured after 2 to 60 mins in presence of NADP by LC-MS/MS analysis. The class given is ADME, Canis lupus familiaris, Microsome. The following applies: read-out: Fmax.
The target of data set [12] is T2, Cyclin-G-associated kinase (Homo sapiens, UniProt O14976).
T2 sequence (O14976 whole entry): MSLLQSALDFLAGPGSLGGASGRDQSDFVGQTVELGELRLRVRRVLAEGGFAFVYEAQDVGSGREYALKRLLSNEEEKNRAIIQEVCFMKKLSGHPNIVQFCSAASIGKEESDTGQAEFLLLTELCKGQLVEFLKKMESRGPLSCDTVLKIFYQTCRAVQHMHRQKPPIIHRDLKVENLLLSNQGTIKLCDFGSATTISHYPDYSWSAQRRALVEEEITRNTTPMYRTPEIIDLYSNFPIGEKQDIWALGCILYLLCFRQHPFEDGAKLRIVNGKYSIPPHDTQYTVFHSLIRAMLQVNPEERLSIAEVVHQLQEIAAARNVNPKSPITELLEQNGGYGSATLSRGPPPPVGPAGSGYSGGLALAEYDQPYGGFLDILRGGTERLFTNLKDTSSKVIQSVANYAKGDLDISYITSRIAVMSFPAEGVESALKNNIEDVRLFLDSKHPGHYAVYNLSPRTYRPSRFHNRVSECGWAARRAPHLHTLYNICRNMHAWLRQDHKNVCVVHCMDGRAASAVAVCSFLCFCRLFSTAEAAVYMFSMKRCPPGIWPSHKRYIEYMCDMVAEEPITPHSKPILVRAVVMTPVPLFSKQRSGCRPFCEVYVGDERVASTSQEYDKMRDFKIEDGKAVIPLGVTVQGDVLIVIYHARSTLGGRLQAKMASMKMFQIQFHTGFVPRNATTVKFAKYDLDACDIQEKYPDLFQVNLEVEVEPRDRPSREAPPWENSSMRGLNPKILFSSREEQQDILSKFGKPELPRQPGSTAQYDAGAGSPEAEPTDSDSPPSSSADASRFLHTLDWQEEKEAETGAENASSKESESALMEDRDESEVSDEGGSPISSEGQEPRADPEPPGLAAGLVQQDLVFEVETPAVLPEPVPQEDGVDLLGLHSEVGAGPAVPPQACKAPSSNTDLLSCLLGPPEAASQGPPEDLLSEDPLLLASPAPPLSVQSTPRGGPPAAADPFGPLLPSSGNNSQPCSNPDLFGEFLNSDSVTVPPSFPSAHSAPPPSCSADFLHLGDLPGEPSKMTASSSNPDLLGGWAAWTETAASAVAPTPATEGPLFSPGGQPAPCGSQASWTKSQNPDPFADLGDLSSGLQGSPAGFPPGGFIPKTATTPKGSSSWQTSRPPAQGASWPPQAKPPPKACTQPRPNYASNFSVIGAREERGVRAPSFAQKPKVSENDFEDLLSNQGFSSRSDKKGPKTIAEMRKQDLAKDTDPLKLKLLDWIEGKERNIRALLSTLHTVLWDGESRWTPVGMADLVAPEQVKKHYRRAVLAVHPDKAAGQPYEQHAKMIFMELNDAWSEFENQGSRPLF
The data set can be described thus: Binding affinity to wild-type human partial length GAK (G13 to Y338 residues) expressed in bacterial expression system by Kinomescan method.

In data set [13] the target is Serine/threonine-protein kinase RIO2 (Homo sapiens, UniProt Q9BVS4). The data set can be described thus: Binding affinity to wild-type human partial length RIOK2 (M1 to D313 residues) expressed in mammalian expression system by Kinomescan method.
Data set [14] in a line: Clearance in Han-Wistar rat hepatocytes at 1 uM measured after 2 to 90 mins by LC-MS/MS analysis. The class given is ADME, cell-based, Hepatocyte.
Data set [15] can be described thus: Clearance in Beagle dog at 0.3 to 0.5 mg/kg, iv administered as bolus dose by LC-MS/MS analysis. It is filed as ADME, organism-based, Canis lupus familiaris. The following applies: in vivo.
Data set [16] is described as follows: Inhibition of PI3K/AKT/mTOR signaling pathway in human MCF7 cells assessed as reduction in AKT phosphorylation at Ser473 residues measured after 30 mins by HTRF assay. The following applies: MCF7, 0.5 h.
The nature of data set [17]: Toxicity in nude mouse xenografted with human SUM149 cells assessed as body weight loss at 20 mg/kg, po bid dosed every 3 days followed by 4 days interval in presence of olaparib relative to control. It is filed as organism-based, SUM149PT. The following applies: in vivo.

SMILES strings stand for the structures. The source made the active and inactive calls. The calls are words filed in the database; no cut-off is given here.

T1 sequence (Q13535 whole entry, looked up): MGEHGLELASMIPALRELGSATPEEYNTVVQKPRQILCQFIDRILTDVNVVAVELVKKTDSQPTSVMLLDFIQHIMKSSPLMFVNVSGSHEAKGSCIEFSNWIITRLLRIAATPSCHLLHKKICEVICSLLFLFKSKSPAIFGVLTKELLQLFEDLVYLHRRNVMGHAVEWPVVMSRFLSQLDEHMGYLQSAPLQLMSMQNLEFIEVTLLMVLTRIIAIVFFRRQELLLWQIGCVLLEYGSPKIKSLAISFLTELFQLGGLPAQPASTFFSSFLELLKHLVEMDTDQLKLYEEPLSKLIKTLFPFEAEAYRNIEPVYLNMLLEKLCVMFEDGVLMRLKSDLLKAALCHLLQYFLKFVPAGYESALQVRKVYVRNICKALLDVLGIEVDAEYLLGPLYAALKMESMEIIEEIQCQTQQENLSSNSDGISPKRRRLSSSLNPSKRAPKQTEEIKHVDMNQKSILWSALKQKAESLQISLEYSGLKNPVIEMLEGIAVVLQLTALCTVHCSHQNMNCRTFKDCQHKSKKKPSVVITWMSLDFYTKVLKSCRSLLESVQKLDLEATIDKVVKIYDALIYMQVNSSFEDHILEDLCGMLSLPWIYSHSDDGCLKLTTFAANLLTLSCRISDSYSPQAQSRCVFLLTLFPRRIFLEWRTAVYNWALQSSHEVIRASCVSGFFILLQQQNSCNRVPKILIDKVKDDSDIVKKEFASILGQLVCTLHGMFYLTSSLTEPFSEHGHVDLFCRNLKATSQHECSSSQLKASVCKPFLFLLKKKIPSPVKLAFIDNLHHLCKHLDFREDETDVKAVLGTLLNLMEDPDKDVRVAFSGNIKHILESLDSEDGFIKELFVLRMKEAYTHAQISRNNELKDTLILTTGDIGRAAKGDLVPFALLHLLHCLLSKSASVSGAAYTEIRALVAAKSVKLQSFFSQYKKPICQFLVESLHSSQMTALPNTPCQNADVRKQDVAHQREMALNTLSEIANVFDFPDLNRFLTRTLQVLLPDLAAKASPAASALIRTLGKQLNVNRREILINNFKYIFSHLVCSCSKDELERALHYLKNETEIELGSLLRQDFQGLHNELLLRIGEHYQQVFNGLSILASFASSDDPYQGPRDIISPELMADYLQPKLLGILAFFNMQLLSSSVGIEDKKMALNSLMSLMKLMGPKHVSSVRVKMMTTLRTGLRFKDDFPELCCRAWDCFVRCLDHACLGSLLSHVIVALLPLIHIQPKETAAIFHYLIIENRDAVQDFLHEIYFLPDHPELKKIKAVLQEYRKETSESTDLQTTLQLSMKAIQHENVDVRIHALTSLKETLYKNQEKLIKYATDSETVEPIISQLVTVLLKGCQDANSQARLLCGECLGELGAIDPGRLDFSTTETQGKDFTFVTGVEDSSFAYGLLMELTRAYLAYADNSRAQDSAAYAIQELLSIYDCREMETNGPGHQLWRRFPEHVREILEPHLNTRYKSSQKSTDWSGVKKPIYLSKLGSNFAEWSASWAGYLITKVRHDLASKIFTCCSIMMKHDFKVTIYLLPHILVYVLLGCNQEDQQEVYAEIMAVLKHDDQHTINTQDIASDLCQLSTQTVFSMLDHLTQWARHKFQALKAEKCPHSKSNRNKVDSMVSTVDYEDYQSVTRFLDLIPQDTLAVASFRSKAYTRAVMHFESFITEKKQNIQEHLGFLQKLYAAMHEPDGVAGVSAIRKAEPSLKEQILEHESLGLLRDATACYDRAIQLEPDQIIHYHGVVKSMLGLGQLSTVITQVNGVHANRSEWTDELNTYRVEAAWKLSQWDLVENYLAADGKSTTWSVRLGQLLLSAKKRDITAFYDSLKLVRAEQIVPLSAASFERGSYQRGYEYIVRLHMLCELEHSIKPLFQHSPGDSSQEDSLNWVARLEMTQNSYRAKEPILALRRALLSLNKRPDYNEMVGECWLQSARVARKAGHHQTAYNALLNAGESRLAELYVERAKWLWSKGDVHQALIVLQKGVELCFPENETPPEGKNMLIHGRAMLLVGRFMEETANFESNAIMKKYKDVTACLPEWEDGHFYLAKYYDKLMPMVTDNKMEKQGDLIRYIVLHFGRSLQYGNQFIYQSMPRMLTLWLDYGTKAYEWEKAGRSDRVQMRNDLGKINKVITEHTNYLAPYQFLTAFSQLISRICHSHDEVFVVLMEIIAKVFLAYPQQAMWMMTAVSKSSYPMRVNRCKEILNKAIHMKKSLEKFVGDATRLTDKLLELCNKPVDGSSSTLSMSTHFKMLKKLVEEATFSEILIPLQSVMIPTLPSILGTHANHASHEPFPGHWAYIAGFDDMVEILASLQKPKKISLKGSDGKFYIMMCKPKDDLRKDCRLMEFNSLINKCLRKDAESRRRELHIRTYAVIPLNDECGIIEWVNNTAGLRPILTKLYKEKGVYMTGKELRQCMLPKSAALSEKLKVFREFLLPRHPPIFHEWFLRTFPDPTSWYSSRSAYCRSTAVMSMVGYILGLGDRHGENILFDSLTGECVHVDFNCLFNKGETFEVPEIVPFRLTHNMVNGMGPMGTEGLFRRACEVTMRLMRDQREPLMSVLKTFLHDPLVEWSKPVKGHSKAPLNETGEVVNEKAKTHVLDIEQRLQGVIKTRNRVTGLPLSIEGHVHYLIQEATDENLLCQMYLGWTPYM
Sequence of Serine/threonine-protein kinase RIO2 (Q9BVS4 whole entry, the tested form may be a part): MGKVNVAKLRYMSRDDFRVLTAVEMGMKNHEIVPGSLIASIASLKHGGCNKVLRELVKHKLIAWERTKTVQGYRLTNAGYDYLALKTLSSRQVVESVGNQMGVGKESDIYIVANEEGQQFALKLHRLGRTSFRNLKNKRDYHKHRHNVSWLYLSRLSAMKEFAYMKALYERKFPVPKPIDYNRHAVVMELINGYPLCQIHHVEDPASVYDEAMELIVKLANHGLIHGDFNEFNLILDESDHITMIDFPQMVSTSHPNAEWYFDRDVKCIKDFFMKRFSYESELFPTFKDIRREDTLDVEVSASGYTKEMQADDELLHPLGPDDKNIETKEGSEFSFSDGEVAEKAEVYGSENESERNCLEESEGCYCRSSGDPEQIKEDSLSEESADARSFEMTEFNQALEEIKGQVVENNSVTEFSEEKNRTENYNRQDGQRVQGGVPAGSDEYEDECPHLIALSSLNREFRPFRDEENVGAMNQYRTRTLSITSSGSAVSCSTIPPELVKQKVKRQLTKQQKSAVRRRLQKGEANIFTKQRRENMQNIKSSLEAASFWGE
Sequence of Phosphatidylinositol 4,5-bisphosphate 3-kinase catalytic subunit beta isoform (P42338 whole entry, canonical isoform): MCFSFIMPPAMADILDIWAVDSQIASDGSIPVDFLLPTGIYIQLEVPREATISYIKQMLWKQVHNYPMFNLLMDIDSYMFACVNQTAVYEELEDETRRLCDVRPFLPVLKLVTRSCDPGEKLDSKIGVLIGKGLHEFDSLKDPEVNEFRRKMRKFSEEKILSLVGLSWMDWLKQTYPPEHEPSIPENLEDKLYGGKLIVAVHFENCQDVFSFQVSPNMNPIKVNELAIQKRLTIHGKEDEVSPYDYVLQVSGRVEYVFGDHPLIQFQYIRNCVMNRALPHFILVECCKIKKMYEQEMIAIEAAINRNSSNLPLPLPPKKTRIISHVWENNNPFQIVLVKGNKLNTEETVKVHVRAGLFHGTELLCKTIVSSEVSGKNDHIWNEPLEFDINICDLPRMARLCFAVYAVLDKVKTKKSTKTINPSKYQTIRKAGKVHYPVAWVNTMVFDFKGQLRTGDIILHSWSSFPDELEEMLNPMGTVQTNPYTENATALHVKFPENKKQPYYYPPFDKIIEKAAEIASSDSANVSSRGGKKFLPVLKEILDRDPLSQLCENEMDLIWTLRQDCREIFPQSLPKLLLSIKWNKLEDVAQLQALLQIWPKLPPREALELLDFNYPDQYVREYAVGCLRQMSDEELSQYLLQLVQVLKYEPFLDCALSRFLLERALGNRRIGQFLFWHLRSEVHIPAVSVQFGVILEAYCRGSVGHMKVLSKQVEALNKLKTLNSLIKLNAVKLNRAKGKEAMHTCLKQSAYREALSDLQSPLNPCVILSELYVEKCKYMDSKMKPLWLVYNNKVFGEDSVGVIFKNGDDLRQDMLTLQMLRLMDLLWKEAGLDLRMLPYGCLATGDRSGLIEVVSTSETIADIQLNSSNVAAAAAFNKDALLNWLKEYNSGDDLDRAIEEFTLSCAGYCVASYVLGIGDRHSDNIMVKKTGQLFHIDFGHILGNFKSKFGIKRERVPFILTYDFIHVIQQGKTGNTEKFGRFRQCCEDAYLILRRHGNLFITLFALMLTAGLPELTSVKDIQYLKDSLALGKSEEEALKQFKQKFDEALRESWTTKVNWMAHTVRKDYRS

As a reminder, the IC50 is the midpoint of a concentration-inhibition curve. The term bioavailability denotes the share of a dose that reaches the circulation, judged against a reference dose that is usually intravenous. Low readings indicate little systemic uptake, high ones much systemic uptake. Broadly, the fraction unbound is the share of the substance not bound to proteins or other matrix. A word on the Kd: it is a measure of binding affinity in units of concentration. Read a high Kd as weaker binding. Broadly, the clearance is a measure of how efficiently the substance is removed, as volume per time. Read a low clearance as inefficient removal. As to `C[C@@H]1COCCN1c1cc(-c2ccnn2C)c2ccnc(-c3ccn[nH]3)c2n1` [ELIMUSERTIB], the IC50 came out at 3.27 µM in [1], 1.42 µM in data set [2], 0.009 µM with SU-DHL-8 [4] and 0.035 µM in data set [16]. The half-life in data set [3] was 1 h. The inhibition result in data set [5] and in data set [8] was “Active” in each case. Moreover, in the data set on SU-DHL-8 [6], the T/C is recorded as -0.03. Further, in data set [7], the bioavailability is 87%. Also, the fraction unbound at 7 h, 3 µM in data set [9] came to 0.03. In addition, the values for the Fh at 1 µM in [10] and in data set [11] were 44% and 54%, respectively. Besides, the dissociation constant Kd in data set [12] amounted to 0.58 µM; in data set [13] it was 0.66 µM. The CLH in data set [14] stood at 0.74 L/h/kg. Moreover, the clearance in data set [15] is 0.79 L/h/kg. For the same molecule, the Activity in data set [17] was less than 10%.

The record behind these values is ChEMBL document CHEMBL4610117 (J Med Chem, 2020).
